# Calpain2 inh = inhibitors of pig calpain II | purified calpain II, fluorogenic peptide substrate, 30 min | inhibition, % at 16 µM | hit rate 0.37% among 220,000 | AID 1236;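 active = inhibition above about 50%, limit read from the data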
# Mdm2 ligase inh = blocks human Mdm2 ubiquitin ligase activity; Q00987; cell-based MDM2 ubiquitination luciferase reporter, 2 h; 0 = plate control, 100 = twice control, blank-subtracted; signal enhancement, % at 5 µM; hit rate 0.11% among 210,000;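 active = signal enhancement of 30% or more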;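 also: luminescence tracks abundance of the self-degrading MDM2-luciferase fusion protein; higher signal means inhibition of MDM2 E3 ligase activity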
#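 system = mammalian cells stably expressing self-ubiquitinating, self-degrading MDM2 E3–luciferase fusion | quantity = 2000 cells per well seeded | incubation = 4 h cell settling then 2 h compound exposure, 37 °C | signal = SteadyLite luminescence, 15 min reagent step | benchmarks = plate control and blank wells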
# KCC2 mod = KCC2 (human) Cl- transport modulation. Q9H2X9. KCC2 cells, thallium flux FluoZin-2 fluorescence. B-score of Tl+ flux slope (higher = more flux/activation; lower = inhibition) at 10 µM. hit rate 2.2% among 190,000. AID 1456;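 active = thallium flux slope and its plate-corrected score both differing from the plate sample mean at a set confidence after two filtering rounds, in either direction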;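 also: slope of fluorescence scaled to starting intensity during 10 to 20 s after thallium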
# PKD1 kinase inh = blocks activity of human protein kinase D1 | Q15139 | PKD1 kinase fluorescence polarization assay | inhibition, % (concentration not given with the values) | hit rate 0.056% among 200,000 | AID 797; in the data active = inhibition above about 50%
# Target sequence (Q15139 whole entry, looked up): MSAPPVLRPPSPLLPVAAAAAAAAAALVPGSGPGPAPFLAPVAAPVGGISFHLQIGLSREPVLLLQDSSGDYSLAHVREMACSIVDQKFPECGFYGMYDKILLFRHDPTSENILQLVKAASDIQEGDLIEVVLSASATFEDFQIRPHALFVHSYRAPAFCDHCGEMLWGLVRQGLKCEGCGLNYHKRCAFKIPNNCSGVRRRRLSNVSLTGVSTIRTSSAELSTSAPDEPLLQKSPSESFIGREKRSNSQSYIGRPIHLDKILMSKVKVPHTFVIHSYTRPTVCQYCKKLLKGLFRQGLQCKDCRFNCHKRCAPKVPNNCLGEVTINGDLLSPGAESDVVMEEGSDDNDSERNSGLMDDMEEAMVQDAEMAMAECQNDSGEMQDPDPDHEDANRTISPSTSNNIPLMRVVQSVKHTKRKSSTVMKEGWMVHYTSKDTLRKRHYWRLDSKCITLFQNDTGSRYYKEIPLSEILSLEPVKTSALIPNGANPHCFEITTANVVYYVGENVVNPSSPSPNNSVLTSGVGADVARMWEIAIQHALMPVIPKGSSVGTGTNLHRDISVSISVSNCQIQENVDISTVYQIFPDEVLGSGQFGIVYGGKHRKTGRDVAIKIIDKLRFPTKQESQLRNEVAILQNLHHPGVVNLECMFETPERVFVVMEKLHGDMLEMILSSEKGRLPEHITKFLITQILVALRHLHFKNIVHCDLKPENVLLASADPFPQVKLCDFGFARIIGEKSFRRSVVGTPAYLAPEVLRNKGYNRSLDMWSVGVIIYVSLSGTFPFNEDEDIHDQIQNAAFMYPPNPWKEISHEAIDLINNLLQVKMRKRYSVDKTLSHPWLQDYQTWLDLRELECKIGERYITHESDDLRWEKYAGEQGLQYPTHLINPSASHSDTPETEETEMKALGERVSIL
# Arbovirus inh = blocks arbovirus infection; arbovirus infection cell-based antiviral screen; inhibition, % at 10 µM; hit rate 0.37% among 200,000; AID 1251; in the data active = inhibition above about 30%
# ROMK mod = human ROMK K+ channel modulation, primary screen. B-score at 10 µM. P48048. Tet-inducible ROMK, thallium flux fluorescence; actives lie on both sides. hit rate 2% among 130,000;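 active = signal ratio slope over the read window, or its plate-corrected B-score, at least 3 SD from the plate mean, either direction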;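 also: B-score of the F/F0 ratio slope over 7 to 12 s after thallium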
# KCC2 secondary = confirmation of human KCC2 transport modulators; shares compounds with KCC2 mod; HEK293-KCC2, thallium flux, FluoZin2 fluorescence; active compounds read high; normalised thallium flux (F/F0 slope) at 10 µM; hit rate 15% among 3,700;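 active = thallium flux slope above the same plate's solvent-only control mean plus 3 SD; inconclusive = the two replicate wells disagree; inactive = no significant difference from solvent-only control wells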
# KCC2 bumet counter = bumetanide-insensitive thallium flux in KCC2 cells with ouabain, counter-screen. AID 1714. shares compounds with KCC2 mod. normalized thallium flux at 10 µM. HEK293-KCC2 + bumetanide/ouabain, thallium flux FluoZin2; active compounds read high. hit rate 49% among 3,700;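 active = thallium entry rate above the same plate's blocked-transporter control wells by more than 3 SD; inconclusive = the two repeat wells disagree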;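 also: raw slope of fluorescence over initial fluorescence between 10 and 20 s after thallium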
# KCC2 secondary2 = confirmation of human KCC2 transport modulators. HEK293-KCC2, thallium flux FluoZin2 fluorescence; actives lie on both sides; F/F0 rise rate, 10–20 s post-thallium. normalized thallium flux at 10 µM. hit rate 23% among 3,700. shares compounds with KCC2 mod;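 active = thallium flux slope more than 3 SD above or below the plate's solvent-only control mean, mostly below; inconclusive = the two repeat wells disagreed; inactive = no significant shift from solvent-only controls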
# HEK293 Tl flux = parental HEK flux effect, counter-screen | shares compounds with KCC2 mod | AID 1716 | thallium flux rate (normalised fluorescence) at 10 µM | HEK293 parental cells, thallium flux FluoZin2, ouabain; baseline-ratio fluorescence slope, 10–20 s after thallium | hit rate 46% among 3,700;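 active = thallium flux rate significantly above the same plate's solvent-only control wells, beyond their mean plus 3 SD; inconclusive = the two replicate wells gave conflicting results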
# KCC2 retest ouab = confirmation of human KCC2 modulators with ouabain; HEK293-KCC2, thallium flux FluoZin2 fluorescence; bidirectional: low = inhibitor, high = activator; AID 1717; hit rate 48% among 3,700; raw Tl+ flux slope (below DMSO = inhibition, above = activation) at 10 µM; shares compounds with KCC2 mod;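 active = thallium flux slope beyond 3 SD from same-plate DMSO control mean in most replicates, usually higher, sometimes lower; inconclusive = repeat tests gave conflicting results; inactive = no significant difference from controls in most replicates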;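 also: slope of initial-normalized fluorescence between seconds 10 and 20 after thallium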
# HEK counter2 = acts in parental HEK cells, second KCC2 counter-screen; thallium flux slope at 10 µM; shares compounds with KCC2 mod; hit rate 33% among 3,700; HEK293 parental, thallium flux FluoZin-2 fluorescence slope;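 active = thallium flux slope above the same plate's solvent-control mean plus 3 SD in both duplicate wells; inconclusive = duplicate wells that disagreed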;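 also: run without ouabain in cells lacking the KCC2 cotransporter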
# Numbers stand for hits; 0 = inactive; ? = inconclusive; - = not tested or not shown. An excerpt weighted towards active compounds, which were near 3.7% of everything screened.
SMILES,Calpain2 inh,Mdm2 ligase inh,KCC2 mod,PKD1 kinase inh,Arbovirus inh,ROMK mod,KCC2 secondary,KCC2 bumet counter,KCC2 secondary2,HEK293 Tl flux,KCC2 retest ouab,HEK counter2
CC(C)c1nc2c(c(=O)c3ccccc3n2C)c(=O)n1CCc1ccccc1,0,0,-4.4,-,-,-,0,0.022,0,0.012,0,0
CCN(CC)c1ccc(NC(=O)c2ccccc2F)cc1,0,0,-6.19,0,0,-,0,?,0,0,0,0
C=CCn1c(CSc2nc3ccccc3s2)n[nH]c1=S,0,0,-4.42,0,0,-,0,0.00932,0.0237,0.00992,0.0144,?
COC(=O)/C=C1/S/C(=N/N=C/c2ccc(N(C)C)cc2)NC1=O,0,0,0,0,0,-,-,-,-,-,-,-
CC(=O)Nc1ccc(NC(=O)N2CCCCC2)cc1,0,0,-,0,0,-,-,-,-,-,-,-
O=C(NC(=S)N(CCO)Cc1ccccc1)c1cc(Br)ccc1Cl,0,0,10,0,0,0,0.015,0.039,0,?,0.033,0
Cc1ccc(S(=O)(=O)N2CCOCC2)cc1C(=O)N1c2ccccc2Sc2ccccc21,0,0,0,0,0,0,-,-,-,-,-,-
CC(C)(C)NCC(O)COc1c(F)cc(Br)cc1F (stereo unspecified),0,0,0,0,0,0,-,-,-,-,-,-
Cc1ccc(-c2nc(NCCN3CCOCC3)c3ccccc3n2)cc1,0,0,0,0,0,-,-,-,-,-,-,-
COc1ccc(CC(=O)Nc2ccc(S(=O)(=O)Nc3nc(C)cc(C)n3)cc2)cc1,0,0,-5.89,0,0,0,0,0.009,0,0,0,0
O=C(COC(=O)c1ccc(Sc2ccccc2)c([N+](=O)[O-])c1)NC1CCCc2ccccc21 (stereo unspecified),0,0,-,0,0,0,-,-,-,-,-,-
C/C(=N\NC(=O)c1cccc(Cl)c1)C1C(=O)c2ccccc2C1=O,0,0,-3.7,0,0,0,0,0.0095,0,0,?,0
O=C1C2CCCN2C(c2ccccc2F)N1c1cccc(Cl)c1 (stereo unspecified),0,0,-3.74,0,0,-,0,?,0,?,0,0
CCOC(=O)Nc1ccc([N+](=O)[O-])cc1OC,-,-,-,0,-,-,-,-,-,-,-,-
CCC(c1nnnn1Cc1ccccc1)N1CCN(c2ccccc2)CC1 (stereo unspecified),0,0,-3.86,0,0,0,0,0,?,0,0.0155,0
CC(C)(C)Nc1nc(Oc2ccc(=O)[nH]n2)nc(N2CCOCC2)n1,0,0,0,0,0,0,-,-,-,-,-,-
CN1C(c2ccc(F)cc2)=CS/C1=C(/C#N)c1nnc(N2CCOCC2)n1-c1ccccc1,0,0,0,0,0,-,-,-,-,-,-,-
Cc1cc(C)n(CCC(=O)N/N=C/c2ccc(Cl)c([N+](=O)[O-])c2)n1,0,0,0,-,-,0,-,-,-,-,-,-
Cc1cc(C)nc(N2CCC(C(=O)Nc3cccc(C(F)(F)F)c3)CC2)n1,-,0,-,0,0,-,-,-,-,-,-,-
O=S1(=O)C=C(SCc2ccccc2)Nc2ccccc21,0,0,0,0,0,-,-,-,-,-,-,-
O/C(=C\c1ccc2ccccc2n1)c1ccc(O)cc1O,0,0,-5.07,0,0,0,0.00579,0,0,0,0.0144,0
CC1/C(=N/O)CC(c2ccccc2)NC1c1ccccc1 (stereo unspecified),0,0,0,0,0,0,-,-,-,-,-,-

# Compound activity as filed in PubChem.
